Sampled rows, rich in hits. Any-hit rate of the full collection: about 12%.
CHOP inhibitor: blocks CHOP induction under ER stress; CHO-K1 CHOP-promoter luciferase, tunicamycin-induced, 15-18 h; inhibition, % at 10 µM; 220,000 tested, 3.8% active; AID 2732;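 active = compounds that reduced the stress-induced luciferase reporter signal by more than about 70% of percent inhibition, limit read from the data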;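 also: 0% = tunicamycin plus vehicle and 100% = wells without tunicamycin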
Dynein cargo inh: blocks dynein driven cargo transport along microtubules | 3617.4 mouse cells, GR-EGFP nuclear translocation imaging; test concentration mostly 20 µM; stimulated with dexamethasone, 1 µM; active compounds read low | z-score, hits read low | 220,000 tested, 0.47% active;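 active = plate z-score of nuclear minus cytoplasmic receptor signal below a set negative limit, without overly bright fluorescence or cell loss, cut at about -3.5 in these data, passing the limit was not always enough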;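 also: z-score of nuclear minus cytoplasmic ring GR-EGFP intensity difference per well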
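Buffer or medium: tetracycline-free induction medium containing charcoal-stripped FBS / Reagent: dexamethasone agonist, 1.0 µM final, for 30 min / Technique: automated 10x imaging of fixed Hoechst-stained cells / Times: induction 48 h, compound 1 h, agonist 30 min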
bCat nuc transl: modulators of beta-catenin nuclear translocation. 190,000 tested, 0.3% active. nuclear translocation activity, % at 5 µM. HeLa beta-catenin nuclear translocation, immunofluorescence imaging;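 active = nuclear translocation activity above 50% at 5 µM, with a well cell count of 50 or more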;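 also: per-cell ratio of nuclear to cytoplasmic median beta-catenin stain intensity; plate controls were DMSO negative control for no effect and GSK-3 inhibitor IX positive control for full effect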
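Test system: human HeLa cells, native beta-catenin. Compound dosing: 5 µM primary single dose, 0.1% DMSO, 0.02–20 µM confirmation series. Incubation: compound exposure 24 h at 37°C. Detection: beta-catenin immunostaining with DAPI counterstain, 20x imaging, 6 fields/well. Read-out basis: Nuclear/cytoplasmic beta-catenin signal ratio, % activation.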
Autophagy mod: alters autophagy in cells | MEF GFP-LC3 puncta imaging; test concentration mostly 10 µM | calls only at 10 µM (by protocol) | 190,000 tested, 0.98% active;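 active = percentage of spot-positive cells more than 3 SD above its plate mean, without a fluorescence outlier flag or 80% toxicity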;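 also: spot-positive cell cutoff set from DMSO-treated cells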
MT stabilizer: microtubule stabilization, imaging screen; HeLa tubulin immunostaining HCS, 24 h; share of cells brighter than vehicle mean+2SD; 200,000 tested, 0.83% active; % tubulin-high responders, % at 10 µM;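 active = plate Z-score above 3 for both tubulin-high and condensed-nucleus cell shares, with cell loss under 80%, at 10 µM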;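 also: anti alpha tubulin signal scored within the nucleus-defined area of each cell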
L major viab: Leishmania major promastigote growth inhibition; inhibition, % at 10 µM; 200,000 tested, 9% active; Leishmania major promastigotes, resazurin fluorescence viability; in the data active = inhibition above about 50%;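 also: promastigotes grown with compound for 44 hours at 28 °C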
CHOP inh conf: confirmation of CHOP induction inhibitors. CHO-CHOP promoter luciferase reporter, tunicamycin-induced, luminescence. 2,100 tested, 45% active. inhibition, % at 10 µM. shares compounds with CHOP inhibitor;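 active = mean of three repeat readings of reporter signal inhibition above a set limit, cut at about 70% in these data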;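 also: 0% = tunicamycin plus vehicle and 100% = wells lacking tunicamycin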
The depositor's hits bear a star; i = inactive; . = no result given; + = active, no number.

SMILES	CHOP inhibitor	Dynein cargo inh	bCat nuc transl	Autophagy mod	MT stabilizer	L major viab	CHOP inh conf
CCOCCCNC(=O)/C(C#N)=C/c1ccc([N+](=O)[O-])o1	107*	5.6	0	i	4	101*	37
CCOc1cccc(CNc2ccc(O)cc2)c1OCc1ccc(Cl)cc1	109*	-1.6	-2	i	3	100*	48
Oc1ccc(/C=N/Nc2nc(N3CCCCCC3)nc(N3CCCCCC3)n2)c(O)c1	103*	0.23	5	i	10	8	98*
O=C(CCc1nc2ccccc2c(=O)[nH]1)OCCOc1ccc(Cl)cc1	-12	-0.27	-6	i	6	-3	.
C[C@H](NC(=O)c1nc[nH]c1C(=O)N1CCc2ccccc2C1)C(=O)OCc1ccccc1	7	0.0066	-1	.	.	.	.
Cc1ccc2oc(-c3cccc(NC(=O)c4cc(-n5cnnc5)ccc4Cl)c3)nc2c1	102*	-0.44	16	i	4	-2	49
CC(OC(=O)c1oc2ccccc2c1CSC1CCCCC1)C(=O)NC(N)=O (stereo unspecified)	101*	-0.48	-1	i	2	0	36
COc1ccc(NC(=O)Cn2nc([N+](=O)[O-])c(Cl)c2C)cc1OC	-2	-0.13	1	.	.	.	.
CC1=C(C(=O)Nc2ccccn2)C(c2cn(C)nc2C)C2=C(CCCC2=O)N1 (stereo unspecified)	5	-1.1	-1	i	4	-2	.
O=C(C1=C[C@@H](c2ccc3c(c2)OCO3)C[C@@H](OCc2ccc(CO)cc2)O1)N1CCOCC1	24	-1.4	-3	i	2	7	.
COc1ccc(/C=N/N(Cc2ccccc2)c2ccccc2)cc1O	104*	-0.43	-1	i	2	3	12
Cc1c(Cl)cccc1NC(=O)c1ncn[nH]1	1	-0.28	0	.	.	.	.
O=C(/C=C\c1cn(-c2ccccc2)nc1-c1ccccc1)Nc1nccs1	108*	-0.71	3	i	3	-4	105*
C=C1/C(=C\C=C2/CCC[C@]3(C)[C@@H]([C@H](C)CCCC(C)(C)O)CC[C@@H]23)C[C@@H](O)C[C@@H]1O	7	.	-2	.	.	.	.
CC(C)=NNc1nc2sc3c(c2c(=O)[nH]1)CC(C)(C)OC3	-20	-0.42	-2	i	2	-10	.
CC1(c2ccccc2)CC(C)(C)N2C(=O)C3(C(C#N)=C(N)Oc4cc(O)ccc43)c3cccc1c32 (stereo unspecified)	106*	0.0089	.	i	1	12	104*
Cc1ccc(C(=O)Nc2cnc3ccccc3c2)cc1	98*	1.1	2	i	3	-1	117*
Cn1nnnc1SCc1nc2scc(-c3ccccc3)c2c(=O)[nH]1	27	-0.17	-5	.	.	.	.
CCc1cc2c(C)ccc(C)c2nc1SCC(=O)Nc1c[nH]c(=O)[nH]c1=O	101*	-1.9	10	i	3	-4	40
O=S(=O)(/C(=C/c1ccc(C(F)(F)F)cc1)c1nc2ccccc2[nH]1)c1ccccc1	109*	-2.6	38	i	54	100*	134*
CCOC(=O)C1CCCN(C(=O)CN2CCN(Cc3ccc(Cl)cc3)C2=O)C1 (stereo unspecified)	31	-0.067	0	i	2	-2	.
Cn1c(=O)oc2cc(S(=O)(=O)NCCC(=O)Nc3ccc4c(c3)OCCO4)ccc21	32	-0.43	0	i	4	-7	.
C#CC[N+]1(CC#Cc2ccccc2)CCCCC1	43	-0.22	.	i	2	-1	.
FC(F)(F)c1cccc(Sc2nc(-c3ccccc3)nnc2C(F)(F)F)c1	108*	-1.5	-3	i	1	46	109*
C(=N\Nc1ncnc2sc3c(c12)CCC3)/c1cccs1	102*	0.41	11	i	6	21	73*
Cc1ccc(C(=O)Nc2nc3ccccc3c(=O)s2)cc1	102*	0.63	-4	i	2	-8	11
O=C(CN1CCOCC1)Nc1ccc([N+](=O)[O-])cc1Br	25	0.083	-3	i	3	-4	.

Bioassay records deposited in PubChem by several laboratories.
